According to ChEMBL document CHEMBL1128531 (J Med Chem, 1995):
Activity calls are given as the source filed them. The calls are words filed in the database; no cut-off is given here.

Columns and labels:
D(2) dopamine receptor [1] = biological target: T1, D(2) dopamine receptor (Homo sapiens, UniProt P14416); test: Intrinsic activity relative to dopamine for human Dopamine receptor D2 at 10 uM
How it was run: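 Adenylate cyclase functional assay in LTK cells transfected with the human D2 receptor. […] Values are mean ± SEM over the stated number of experiments.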

D(2) dopamine receptor [2] = biological target: T1, D(2) dopamine receptor; test: Adenylate cyclase assay carried out in LTK cells transfected with human Dopamine receptor D2; type: cell-based
D(2) dopamine receptor [3] = biological target: T1, D(2) dopamine receptor; test: Binding affinity against cloned human Dopamine receptor D2 using [3H]spiperone as radioligand transfected in LTK cells
D(1A) dopamine receptor [4] = biological target: T2, D(1A) dopamine receptor (Homo sapiens, UniProt P21728); test: Adenylate cyclase assay carried out in LTK cells transfected with human Dopamine receptor D1; type: cell-based
T2 sequence (P21728 whole entry): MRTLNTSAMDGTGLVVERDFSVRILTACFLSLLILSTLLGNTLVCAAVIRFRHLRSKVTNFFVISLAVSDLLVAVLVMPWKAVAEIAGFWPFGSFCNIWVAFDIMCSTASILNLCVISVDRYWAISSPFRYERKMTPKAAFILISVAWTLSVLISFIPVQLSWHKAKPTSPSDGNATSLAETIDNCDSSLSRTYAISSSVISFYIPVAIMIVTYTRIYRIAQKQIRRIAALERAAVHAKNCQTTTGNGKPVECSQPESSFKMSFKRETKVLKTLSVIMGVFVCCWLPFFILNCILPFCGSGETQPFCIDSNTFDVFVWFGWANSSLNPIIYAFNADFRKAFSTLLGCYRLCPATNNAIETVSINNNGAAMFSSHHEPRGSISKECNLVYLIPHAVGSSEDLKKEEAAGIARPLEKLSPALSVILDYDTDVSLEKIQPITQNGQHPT

D(1A) dopamine receptor [5] = biological target: T2, D(1A) dopamine receptor; test: Binding affinity against cloned human Dopamine receptor D1 using [125I]-SCH 23982 as radioligand transfected in HEK cells; type: cell-based, HEK293
Rattus norvegicus = test: Ability to produce robust rotation in the lesioned rat after subcutaneous administration; type: functional; details: sc
D(2) dopamine receptor [6] = biological target: T1, D(2) dopamine receptor
[7] = biological target: T3, 5-hydroxytryptamine receptor 1A (Mus musculus, UniProt Q64264); test: Binding affinity against serotonergic 5-HT1a receptor
T3 sequence (Q64264 whole entry): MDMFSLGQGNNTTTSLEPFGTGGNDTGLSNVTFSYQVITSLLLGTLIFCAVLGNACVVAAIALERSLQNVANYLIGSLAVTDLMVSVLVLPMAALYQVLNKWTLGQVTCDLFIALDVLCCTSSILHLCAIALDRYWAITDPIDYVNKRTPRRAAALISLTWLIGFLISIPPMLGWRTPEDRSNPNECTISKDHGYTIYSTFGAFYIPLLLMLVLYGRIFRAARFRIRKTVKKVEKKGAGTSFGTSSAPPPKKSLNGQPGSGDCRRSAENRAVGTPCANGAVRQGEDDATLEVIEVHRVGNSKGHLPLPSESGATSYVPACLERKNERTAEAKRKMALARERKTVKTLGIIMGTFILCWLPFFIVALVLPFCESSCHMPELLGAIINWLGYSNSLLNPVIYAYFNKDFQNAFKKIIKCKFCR

[8] = biological target: T4, 5-hydroxytryptamine receptor 2C (Rattus norvegicus, UniProt P08909); test: Binding affinity against serotonergic 5-HT1c receptor
T4 sequence (P08909 whole entry): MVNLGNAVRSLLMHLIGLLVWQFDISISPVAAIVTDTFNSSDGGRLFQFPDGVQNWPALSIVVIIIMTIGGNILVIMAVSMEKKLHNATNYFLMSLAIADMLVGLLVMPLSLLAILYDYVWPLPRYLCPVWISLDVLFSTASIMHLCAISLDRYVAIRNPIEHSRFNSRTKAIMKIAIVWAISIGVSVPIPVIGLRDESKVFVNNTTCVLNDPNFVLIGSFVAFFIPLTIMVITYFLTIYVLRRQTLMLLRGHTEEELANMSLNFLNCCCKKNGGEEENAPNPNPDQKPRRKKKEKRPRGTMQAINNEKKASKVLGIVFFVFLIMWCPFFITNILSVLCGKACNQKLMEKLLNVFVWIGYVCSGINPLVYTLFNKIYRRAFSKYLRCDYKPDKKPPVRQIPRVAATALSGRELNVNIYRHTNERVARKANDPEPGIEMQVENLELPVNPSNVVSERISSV

[9] = biological target: 5-hydroxytryptamine receptor 2A (Bos taurus, UniProt Q75Z89); test: Binding affinity against serotonergic 5-HT2 receptor
5-hydroxytryptamine receptor 2A, sequence (Q75Z89 whole entry): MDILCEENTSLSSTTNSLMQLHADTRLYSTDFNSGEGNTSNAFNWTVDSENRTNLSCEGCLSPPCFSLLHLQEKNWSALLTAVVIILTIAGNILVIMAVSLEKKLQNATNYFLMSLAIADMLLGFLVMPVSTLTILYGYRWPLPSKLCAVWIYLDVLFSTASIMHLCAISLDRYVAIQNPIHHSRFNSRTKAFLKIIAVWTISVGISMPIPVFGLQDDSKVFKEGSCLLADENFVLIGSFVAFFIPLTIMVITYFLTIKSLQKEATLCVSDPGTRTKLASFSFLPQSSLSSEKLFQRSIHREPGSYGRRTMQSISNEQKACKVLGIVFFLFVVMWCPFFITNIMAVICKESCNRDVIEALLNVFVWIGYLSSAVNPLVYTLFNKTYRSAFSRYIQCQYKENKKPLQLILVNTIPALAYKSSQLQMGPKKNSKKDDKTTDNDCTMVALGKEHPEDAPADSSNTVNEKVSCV

[10] = biological target: Beta-1 adrenergic receptor (Homo sapiens, UniProt P08588); test: Binding affinity against Beta-1 adrenergic receptor
Beta-1 adrenergic receptor, sequence (P08588 whole entry): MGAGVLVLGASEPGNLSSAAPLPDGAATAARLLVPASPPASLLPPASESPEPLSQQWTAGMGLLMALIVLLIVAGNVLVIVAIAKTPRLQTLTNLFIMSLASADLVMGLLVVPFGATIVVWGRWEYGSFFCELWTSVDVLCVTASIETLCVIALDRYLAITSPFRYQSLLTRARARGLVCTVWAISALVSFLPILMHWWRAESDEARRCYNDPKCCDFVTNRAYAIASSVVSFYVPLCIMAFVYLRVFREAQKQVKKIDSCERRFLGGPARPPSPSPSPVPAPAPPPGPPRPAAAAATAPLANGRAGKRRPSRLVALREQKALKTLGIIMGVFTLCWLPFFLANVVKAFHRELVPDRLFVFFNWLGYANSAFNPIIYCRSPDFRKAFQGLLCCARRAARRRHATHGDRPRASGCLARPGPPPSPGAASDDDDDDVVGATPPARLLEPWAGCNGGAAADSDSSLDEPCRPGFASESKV

[11] = biological target: Beta-2 adrenergic receptor (Homo sapiens, UniProt P07550); test: Binding affinity against Beta-2 adrenergic receptor
Beta-2 adrenergic receptor, sequence (P07550 whole entry): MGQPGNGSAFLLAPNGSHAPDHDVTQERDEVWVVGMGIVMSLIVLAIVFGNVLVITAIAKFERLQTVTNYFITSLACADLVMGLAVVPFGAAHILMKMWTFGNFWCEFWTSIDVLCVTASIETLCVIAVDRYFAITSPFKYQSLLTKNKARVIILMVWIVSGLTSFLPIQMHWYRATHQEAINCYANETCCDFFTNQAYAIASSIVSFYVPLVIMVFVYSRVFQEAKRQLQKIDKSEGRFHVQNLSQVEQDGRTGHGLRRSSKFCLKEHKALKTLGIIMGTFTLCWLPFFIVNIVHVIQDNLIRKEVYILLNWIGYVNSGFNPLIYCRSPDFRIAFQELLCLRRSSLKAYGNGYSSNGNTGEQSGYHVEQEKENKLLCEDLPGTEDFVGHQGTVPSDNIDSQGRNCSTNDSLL

T1 sequence (P14416 whole entry): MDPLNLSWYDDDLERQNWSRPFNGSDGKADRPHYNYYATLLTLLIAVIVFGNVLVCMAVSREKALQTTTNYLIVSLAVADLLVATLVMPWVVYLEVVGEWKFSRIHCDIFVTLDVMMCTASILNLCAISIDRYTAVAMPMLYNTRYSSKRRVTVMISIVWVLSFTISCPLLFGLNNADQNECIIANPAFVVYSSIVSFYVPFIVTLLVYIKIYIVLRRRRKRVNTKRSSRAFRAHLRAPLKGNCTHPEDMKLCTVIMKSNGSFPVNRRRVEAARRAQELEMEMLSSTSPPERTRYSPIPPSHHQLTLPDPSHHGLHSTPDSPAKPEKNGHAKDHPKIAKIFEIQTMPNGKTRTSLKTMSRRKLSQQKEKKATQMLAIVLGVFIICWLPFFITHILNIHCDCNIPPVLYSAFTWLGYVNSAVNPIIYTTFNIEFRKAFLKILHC

SMILES | IA (D(2) dopamine receptor [1]) | EC50 (D(2) dopamine receptor [2]) | Ki (D(2) dopamine receptor [3]) | EC50 (D(1A) dopamine receptor [4]) | Ki (D(1A) dopamine receptor [5]) | ED50 (Rattus norvegicus) | also measured
NC[C@@H]1O[C@H](C23CC4CC(CC(C4)C2)C3)Cc2c1ccc(O)c2O | 18% | > 4 µM | 1.55 µM |  |  |  | 
CCCc1cc2c(s1)CN[C@H]1CCc3cc(O)c(O)cc3[C@H]21 | 3% | > 10 µM | 4.02 µM | 1.7 µM | 3.05 µM |  | 
Oc1cc2c(cc1O)[C@@H](c1ccccc1)CNCC2 [(R)-SKF-38393] |  |  |  |  |  | 0.02 µmol/kg | IA (D(2) dopamine receptor [6]): inactive
CCCc1cc2c(s1)CN[C@@H]1CCc3cc(O)c(O)cc3[C@@H]21 [A-86929] |  | 3.9 µM | 0.71 µM | 0.009 µM | 0.049 µM |  | 
Oc1cc2c(cc1O)[C@H]1c3ccccc3CN[C@@H]1CC2 [DIHYDREXIDINE] |  |  |  |  |  | 0.04 µmol/kg | Ki [7]: > 3 µM; Ki [8]: 2.4 µM; Ki [9]: > 3 µM; Ki [10]: 1.5 µM; Ki [11]: 1.2 µM
